The results in this text go back to ChEMBL document CHEMBL2086299, “Melanogenesis inhibitory and fibroblast proliferation accelerating effects of noroleanane- and oleanane-type triterpene oligoglycosides from the flower buds of Camellia japonica” (2012).

Holding throughout (assay type): functional
Parameters in all cases: scale not given: the % may be the effect or the level left

Experiment [1] in a line: Inhibition of melanogenesis in theophylline-stimulated mouse B16-4A5 cells at 10 uM after 72 hrs by microplate reader. A digest of the protocol:
(§1)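 B16 melanoma 4A5 cells seeded 2.0 × 10^4 cells/well in 24-well plates and cultured 24 h. Then 72 h with compound plus 1 mM theophylline (DMSO, final 0.1%). Cells trypsin/EDTA-harvested, washed, lysed in 1 M NaOH (80 °C, 30 min). Lysate melanin read by OD at 405 nm (ref 655 nm). Inhibition (%) = [(A − B)/A] × 100 versus vehicle. Mean ± SEM, n = 4.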

The nature of experiment [2]: Inhibition of melanogenesis in theophylline-stimulated mouse B16-4A5 cells at 20 uM after 72 hrs by microplate reader. Put shortly:
as §1

Experiment [3] is described as follows: Inhibition of melanogenesis in theophylline-stimulated mouse B16-4A5 cells at 40 uM after 72 hrs by microplate reader. Put shortly:
as §1

In the case of `OC[C@H]1O[C@@H](Oc2ccc(O)cc2)[C@H](O)[C@@H](O)[C@@H]1O` [ARBUTIN], the Activity is -0.1% in experiment [1], 13.3% in experiment [2] and 18% in experiment [3].
